Screening results as filed in PubChem.
Hits are enriched below; roughly 1.9% of the tested compounds scored in any of these assays.
M4 PAM = potentiates acetylcholine response at human M4 receptor. CHO-K1 hM4/Gqi5, Fluo-8 calcium fluorescence, ACh EC20; 0% = ACh EC20, 100% = maximal ACh. activation, % at 3 µM. AID 624126. actives 0.4% (n = 360,000). P08173;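 active means activation above its plate's cutoff, the mean activation of sample wells plus 3 SD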
M5 PAM = positive allosteric modulators of human muscarinic M5 receptor | P08912 | CHO-K1 hM5, Fluo-8 calcium, ACh EC20 PAM; 0% = ACh EC20, 100% = ACh EC100 | AID 624038 | activation, % at 3 µM | actives 0.3% (n = 360,000);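 active means activation above the run cutoff, the mean activation of all test compounds plus 3 SD, cut at about 18% in these data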
Target sequence (P08912 whole entry, looked up): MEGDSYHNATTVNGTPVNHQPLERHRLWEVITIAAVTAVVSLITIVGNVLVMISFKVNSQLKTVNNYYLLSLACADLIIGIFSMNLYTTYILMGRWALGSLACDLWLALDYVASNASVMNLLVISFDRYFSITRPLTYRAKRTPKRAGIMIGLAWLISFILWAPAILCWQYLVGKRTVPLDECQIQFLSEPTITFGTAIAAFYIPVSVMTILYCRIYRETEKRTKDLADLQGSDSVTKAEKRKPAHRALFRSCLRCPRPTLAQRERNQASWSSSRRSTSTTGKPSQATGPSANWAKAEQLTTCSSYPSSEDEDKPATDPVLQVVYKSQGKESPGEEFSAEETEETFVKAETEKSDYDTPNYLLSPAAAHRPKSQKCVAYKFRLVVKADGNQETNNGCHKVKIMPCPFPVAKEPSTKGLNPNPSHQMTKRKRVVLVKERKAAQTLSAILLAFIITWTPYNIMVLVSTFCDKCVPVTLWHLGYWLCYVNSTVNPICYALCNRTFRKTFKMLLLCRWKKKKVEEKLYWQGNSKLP
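system = human M5 receptor in CHO-K1 cells | compound = one concentration, 3 µM final (nominal) | schedule = Post-acetylcholine fluorescence recording 140 s | signal = Fluo-8 calcium dye fluorescence, kinetic read | benchmarks = low control EC20 acetylcholine (0%), high control EC100 acetylcholine (100%) | repeats = singlicate, one well per test compound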
M5 ag = agonists of human muscarinic M5 receptor (CHRM5). CHO-K1 hM5 cells, Fluo-8 calcium fluorescence; 0% DMSO wells, 100% maximal acetylcholine response. activation, % at 3 µM. actives 0.19% (n = 360,000). AID 624037;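 active means activation above the run's mean over test compounds plus 3 SD, cut at about 23% in these data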;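 further: signal is peak over basal fluorescence ratio across the kinetic read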
M4 ag = CHRM4 agonism in calcium assay; P08173; CHO-K1 hM4/Gqi5, Fluo-8 calcium fluorescence; vehicle 0%, full acetylcholine response 100%; activation, % at 3 µM; actives 0.14% (n = 360,000);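 active means activation above the run mean over all test wells plus 3 SD, cut at about 32% in these data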;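 further: peak over basal fluorescence ratio per well then scaled between controls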
M4 antag = CHRM4 antagonism in calcium assay; CHO-hM4 cells, ACh EC80, Fluo-8 calcium fluorescence; inhibition, % at 3 µM; actives 0.73% (n = 360,000);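 active means inhibition above its plate's cutoff, the mean inhibition of sample wells plus 3 SD, cut at about 27% in these data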
CHRM5 antagonist = antagonists of human muscarinic M5 receptor (CHRM5) | AID 624040 | actives 0.59% (n = 360,000) | inhibition, % at 3 µM | P08912 | CHO-hM5 cells, Fluo-8 calcium fluorescence, ACh EC80;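 active means inhibition above a per-plate cutoff, the mean of that plate's test compounds plus 3 SD, cut at about 27% in these data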
A number is an active result; – = inactive; + = active, no number.

SMILES	M4 PAM	M5 PAM	M5 ag	M4 ag	M4 antag	CHRM5 antagonist
COc1ccc(-c2ccc(C(=O)Nc3cccc(NS(C)(=O)=O)c3)c3occc23)c(C)c1	–	–	–	–	31	–
CCCCOc1cccc(C2C(C(=O)c3cccs3)=C(O)C(=O)N2Cc2cccnc2)c1 (stereo not given)	–	–	–	–	–	–
C[C@@]12C(=O)Nc3ccc(Br)cc3C(=O)N1[C@H]1c3ccccc3OC[C@@H]1[C@@H]2c1ccccc1	–	–	–	–	35	–
Cc1cccc(C)c1NC(=O)C(c1ccc(C#N)cc1)n1c(=O)c(-c2ccccc2)nc2ccccc21 (stereo not given)	23	–	–	–	–	–
CC(C)(C)OC(=O)N[C@@H](Cc1ccccc1)c1nnc(SCC(N)=O)o1	–	–	–	–	–	–
CCOC(=O)N1CCN(C(=O)c2[nH]c(C(F)(F)F)nc2-c2ccccc2)CC1	–	–	–	–	–	–
CN(C)c1ccc(-c2ccnc3c2CC(C)(C(=O)NCc2ccc(F)c(F)c2)O3)cc1 (stereo not given)	–	–	–	–	–	–
CC1(C)C(=O)OC(c2ccccc2)C(C)(C)C1=O (stereo not given)	–	–	–	–	–	32
CCOC(=O)N1CCN(c2ccnc3cc(Cl)ccc23)CC1	–	–	–	–	77	–
Cc1ccc(C(=O)N2CCN(c3ccc([N+](=O)[O-])c(NCc4ccco4)c3)CC2)cc1	31.2	–	–	–	–	–
CC(C)(C)c1ccc(NC(=O)c2cc(C3CCCN(C(=O)CCc4ccccc4)C3)on2)cc1 (stereo not given)	–	–	–	–	–	–
CCCCN(CCCC)c1cn[nH]c(=O)c1Cl	–	–	–	–	42.6	–
O=C1NCCN1CCNS(=O)(=O)c1ccc(F)c(Cl)c1	–	–	–	–	–	–
O=C(c1ccc2c(=O)n3c(nc2c1)CCCCC3)N1CCN(c2ccccc2)CC1	–	–	–	–	–	–
CCNc1ccc(Br)cc(C(=O)/C=C/c2c(Cl)cccc2Cl)c1=O	–	–	–	–	38	–
CN1C(=O)/C(=C/c2coc3ccc(O)cc3c2=O)SC1=S	–	–	–	–	–	–
C(#Cc1ccccc1)C[N+]1(CC#Cc2cccc3ccccc23)CCCC1	–	–	–	–	–	29
Cc1cc(=O)[nH]c2c1c(-c1ccccc1)nn2C	–	–	–	–	100.2	–
CC(C)(C)N1C(=O)c2ccccc2NC(=O)C1C(=O)NCCOc1ccccc1 (stereo not given)	–	–	–	–	–	–
COc1ccc(C(=O)NNC(=S)NC(=O)C(C)(C)C)cc1	–	–	27.2	87.6	–	–
CN(C)CC/C=C1\c2ccccc2Sc2cc(F)c(Cl)cc21	–	–	–	–	99	100
CC(C)(CO)NCC(=O)Nc1cc(C(F)(F)F)cc(NC(=O)CNC(C)(C)CO)c1Cl	21	–	–	–	–	–
CC[C@H](C)Cc1cn([C@@H](CCCCNC(=O)OC(C)(C)C)C(=O)NCCCCCCCCCCC(=O)N2CCN(C(=O)OC(C)(C)C)CC2)nn1	–	–	–	–	28	–
O=C(c1cccc(Cl)c1)C1CCCN(Cc2ccc(N3CCNC3=O)cc2)C1 (stereo not given)	–	–	–	–	29	–
CCCCCCCC/C=C\CCCCCCCC(=O)NCCc1ccc(O)c(O)c1	–	19	–	–	–	–
SMILES	M4 PAM	M5 PAM	M5 ag	M4 ag	M4 antag	CHRM5 antagonist
CCN1CCN(C(CNS(=O)(=O)c2ccc(Cl)cc2)c2ccccc2)CC1 (stereo not given)	–	–	–	–	–	28
Cc1ccc(S(=O)(=O)NCCN2CCNC2=O)cc1	34	–	–	–	–	–
COC(=O)[C@@]12C[C@@H](CC(=O)NCc3cccc4ccccc34)C(=O)N(CCc3ccc(OC)c(OC)c3)C1=CCC(C)(C)C2	–	–	–	–	–	–
CCOC(=O)[C@]12CCCC=C1N(CCc1ccc(OC)c(OC)c1)C(=O)[C@H](CC(=O)N1CCCC1)C2	–	–	–	–	–	–
CC12CCC(=O)C=C1CCC1C2CCC2(C)C(c3csc(N)n3)CCC12 (stereo not given)	–	–	–	–	47	–
Cc1ccccc1C1N=C2Oc3ccccc3C=C2C(=O)N1 (stereo not given)	–	–	–	–	–	–
CC(C)C[C@H]1CN(CCCC[C@H]2CNC(=O)C(=O)N2CC2CCCCC2)C(=O)C(=O)N1CC1CCCCC1	–	–	–	–	–	–
Cc1cccc(C)c1NC(=O)CNCC(=O)Nc1c(C)cccc1C	–	–	–	–	–	–
CN1CCN(C2=Cc3ccccc3Sc3cc(F)c(F)cc32)CC1	–	–	–	–	–	–
Cn1cnc(S(=O)(=O)Nc2ccc(Cl)c(C(F)(F)F)c2)c1	15	–	–	–	–	–
O=C1c2ccccc2C(c2nnnn2-c2ccc3ccccc3c2)N1C1CC1 (stereo not given)	–	–	–	–	–	–
O=c1ccc2c(-c3ccccc3)c3ccc(O)cc3oc-2c1	–	–	797	+	86	86
Cc1cc(C)c2c(=O)n(CC(=O)Nc3cccc(Cl)c3C)sc2n1	–	–	28	67	70	–
CS(=O)(=O)Nc1cccc(-c2cn3c(n2)SCC3)c1	–	–	–	–	–	31
O=C1C=C(C#Cc2ccccc2)C[C@@H](c2ccc(F)cc2)C1	–	–	–	–	–	–
Fc1ccc(-n2c(-c3cc(C4CC4)[nH]n3)n[nH]c2=S)cc1Cl	–	19.4	–	–	–	–
Cn1c(SCc2c(Cl)cccc2Cl)nnc1-c1ccc2nonc2c1	26.3	–	–	–	–	–
Cn1ccc(C(=O)OCC(=O)Nc2cccc(Cl)c2)n1	–	–	–	–	–	–
COC(=O)[C@]1(C)CCC[C@@]2(C)C3CC[C@]4(OC(C)=O)C[C@@]3(CCC21)CC4=O (stereo not given in full)	–	–	–	–	–	–
CC1(C(=O)Nc2cccc(C#N)c2)CCN1C(=O)c1ccccc1CCc1ccccc1 (stereo not given)	–	–	–	–	–	–
C#CC[N+]1(CC#Cc2ccccc2)CCCCC1	–	–	–	–	–	–
COc1ccc(CCNC(=O)c2sc(=S)n(C)c2N)cc1	–	–	–	–	–	–
Cc1cnc2ccc(F)cc2c1	–	–	–	–	–	–
CCNc1nnc(CCn2nc(C)c(Br)c2C)s1	–	24	–	–	–	–
Cc1ccn(CCC(=O)N2CCCC(N3CCN(c4ccccc4C)CC3)C2)n1 (stereo not given)	–	–	–	–	–	–
Cc1c(N=Cc2c(O)n(C)c(=O)c3ccccc23)c(=O)n(-c2ccccc2)n1C	–	–	–	–	–	–
